Laboratory results as given in ChEMBL document CHEMBL1129987, “Structure-based design of nonpeptidic HIV protease inhibitors: the sulfonamide-substituted cyclooctylpyramones” (J Med Chem, 1997).
pEC50, pKi: −log10 of the molar value.

Experiments:
[1] = system: Human immunodeficiency virus 1; test: Antiviral activity in HIV-1 infected H9 cells; format: functional; conditions: Human immunodeficiency virus 1, H9; read-out: ED50 (the source's name)
Method in brief: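 H9 cells infected with HIV-1 IIIB at MOI about 0.005, spun down (200g, 10 min), resuspended at 8 × 10^5 cells/mL in RPMI Complete and mixed with compound; final DMSO 0.1%, triplicate per concentration. After 5 days at 37 °C in 5% CO2, supernatant p24 antigen was measured by ELISA. ED50 is the drug amount that reduces p24 by 50% versus DMSO drug-free controls.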

[2] = molecular target: Human immunodeficiency virus type 1 protease (Human immunodeficiency virus 1, UniProt Q72874); test: Binding affinity against HIV-1 protease
[3] = Median cell culture toxic dose was evaluated against H9 cell line; format: ADME, cell-based; conditions: human, H9 cells; read-out: CCTD50

Row | pEC50 [1] | pKi [2] | Structure (SMILES) | CC50 [3] [nM]
1 | 4.48 |  | CC(C)(C)OC(=O)NCCC(=O)Nc1cccc(C(c2c(O)c3c(oc2=O)CCCCCC3)C2CC2)c1 (stereo not given) | 
2 | 5.34 | 8.66 | O=c1c2c(oc(O)c1C(c1cccc(NS(=O)(=O)c3ccccn3)c1)C1CC1)CCCCCC2 (stereo not given) | > 30000
3 |  | 8.52 | O=c1c2c(oc(O)c1C(c1cccc(NS(=O)(=O)/C=C/c3ccccc3)c1)C1CC1)CCCCCC2 (stereo not given) | 
4 | 5.47 | 8.39 | O=c1c2c(oc(O)c1C(c1cccc(NS(=O)(=O)c3ccc(Cl)c(Cl)c3)c1)C1CC1)CCCCCC2 (stereo not given) | > 30000
5 | 5.85 | 8.72 | O=c1c2c(oc(O)c1C(c1cccc(NS(=O)(=O)c3cccc4cccnc34)c1)C1CC1)CCCCCC2 (stereo not given) | 82000
6 |  | < 6.70 | C=CS(=O)(=O)Nc1cccc(C(c2c(O)oc3c(c2=O)CCCCC3)C2CC2)c1 (stereo not given) | 
7 | < 5.00 | 8.16 | O=c1c2c(oc(O)c1C(c1cccc(NS(=O)(=O)c3cc(Cl)cc(Cl)c3)c1)C1CC1)CCCCCC2 (stereo not given) | > 30000
8 |  | 7.68 | O=c1c2c(oc(O)c1C(c1cccc(NS(=O)(=O)c3ccccc3C(F)(F)F)c1)C1CC1)CCCCCC2 (stereo not given) | > 30000
9 | 5.23 | 7.96 | O=c1c2c(oc(O)c1C(c1cccc(NS(=O)(=O)c3ccccc3F)c1)C1CC1)CCCCCC2 (stereo not given) | > 30000
10 |  | 8.00 | CCS(=O)(=O)Nc1cccc(C(c2c(O)c3c(oc2=O)CCCCCC3)C2CC2)c1 (stereo not given) | 
11 |  | 7.89 | O=c1c2c(oc(O)c1C(c1cccc(NS(=O)(=O)Cc3ccccc3)c1)C1CC1)CCCCCC2 (stereo not given) | 
12 | 5.49 | 8.68 | O=c1c2c(oc(O)c1C(c1cccc(NS(=O)(=O)c3ccc(Br)cc3)c1)C1CC1)CCCCCC2 (stereo not given) | > 30000
13 |  | < 6.70 | Cc1cccc(C)c1S(=O)(=O)Nc1cccc(C(c2c(O)c3c(oc2=O)CCCCCC3)C2CC2)c1 (stereo not given) | > 30000
14 |  | < 6.70 | O=c1c2c(oc(O)c1C(c1cccc(NS(=O)(=O)c3c(Cl)cccc3Cl)c1)C1CC1)CCCCCC2 (stereo not given) | > 30000
15 | < 5.52 | 8.80 | O=c1c2c(oc(O)c1C(c1cccc(NS(=O)(=O)c3cscn3)c1)C1CC1)CCCCCC2 (stereo not given) | > 30000
16 | 5.38 | 8.33 | O=c1c2c(oc(O)c1C(c1cccc(NS(=O)(=O)c3cccc([N+](=O)[O-])c3)c1)C1CC1)CCCCCC2 (stereo not given) | > 30000
17 |  | 7.13 | O=c1c2c(oc(O)c1C(c1cccc(NS(=O)(=O)c3cc(Cl)ccc3Cl)c1)C1CC1)CCCCCC2 (stereo not given) | > 30000

Row | pEC50 [1] | pKi [2] | Structure (SMILES) | CC50 [3] [nM]
18 | 5.59 |  | O=c1c2c(oc(O)c1[C@H](c1cccc(NS(=O)(=O)c3ccccc3)c1)C1CC1)CCCCCC2 | > 30000
19 |  | 8.21 | O=c1c2c(oc(O)c1C(c1cccc(NS(=O)(=O)c3ccc(Cl)cc3Cl)c1)C1CC1)CCCCCC2 (stereo not given) | > 30000
20 |  | 6.92 | CS(=O)(=O)Nc1cccc(C(c2c(O)c3c(oc2=O)CCCCC3)C2CC2)c1 (stereo not given) | 
21 | < 5.00 |  | O=c1c2c(oc(O)c1[C@@H](c1cccc(NS(=O)(=O)c3ccccc3)c1)C1CC1)CCCCCC2 | > 30000
22 |  | 8.03 | O=c1c2c(oc(O)c1C(c1cccc(NS(=O)(=O)c3ccccc3Cl)c1)C1CC1)CCCCCC2 (stereo not given) | > 30000
23 |  | 8.40 | CCCS(=O)(=O)Nc1cccc(C(c2c(O)c3c(oc2=O)CCCCCC3)C2CC2)c1 (stereo not given) | 
24 |  | 8.44 | O=c1c2c(oc(O)c1C(c1cccc(NS(=O)(=O)C3CCCCC3)c1)C1CC1)CCCCCC2 (stereo not given) | 
25 |  | 8.41 | O=c1c2c(oc(O)c1C(c1cccc(NS(=O)(=O)CCc3ccccc3)c1)C1CC1)CCCCCC2 (stereo not given) | 
26 |  | 8.22 | CCCCCCCCS(=O)(=O)Nc1cccc(C(c2c(O)c3c(oc2=O)CCCCCC3)C2CC2)c1 (stereo not given) | 
27 | 5.26 |  | O=c1c2c(oc(O)c1C(c1cccc(NS(=O)(=O)c3ccccc3)c1)C1CC1)CCCCCC2 (stereo not given) | > 30000
28 |  | 7.44 | O=c1c2c(oc(O)c1C(c1cccc(S(=O)(=O)Nc3ccccc3)c1)C1CC1)CCCCCC2 (stereo not given) | 
29 |  | 9.10 | CCC(c1ccccc1)c1c(O)c2ccccc2oc1=O (stereo not given) [PHENPROCOUMON] | 
30 |  | 7.82 | O=c1c2c(oc(O)c1C(c1ccccc1)C1CC1)CCCCCC2 (stereo not given) | 
31 |  | 7.74 | C=CS(=O)(=O)Nc1cccc(C(c2c(O)oc3c(c2=O)CCCCCC3)C2CC2)c1 (stereo not given) | 
32 | < 5.00 |  | CC(C)C(c1cccc(NS(=O)(=O)c2cccnc2)c1)c1c(O)c2c(oc1=O)CCCCCC2 (stereo not given) | > 30000
33 |  | 7.33 | O=c1c2c(oc(O)c1C(c1cccc(NS(=O)(=O)c3ccc(C(F)(F)F)c(C(F)(F)F)c3)c1)C1CC1)CCCCCC2 (stereo not given) | > 30000

Row | Structure (SMILES) | pEC50 [1] | pKi [2] | CC50 [3] [nM]
34 | O=C(O)c1cccc(S(=O)(=O)Nc2cccc(C(c3c(O)c4c(oc3=O)CCCCCC4)C3CC3)c2)c1 (stereo not given) | < 5.00 | 8.35 | > 30000
35 | CC(C)CC(c1cccc(NS(=O)(=O)c2cccnc2)c1)c1c(O)c2c(oc1=O)CCCCCC2 (stereo not given) | < 5.00 | 8.03 | > 30000
36 | Cc1ccc(S(=O)(=O)Nc2cccc(C(c3c(O)c4c(oc3=O)CCCCCC4)C3CC3)c2)cc1 (stereo not given) | 5.44 | 8.48 | > 30000
37 | Cn1cnc(S(=O)(=O)Nc2cccc([C@H](c3c(O)c4c(oc3=O)CCCCCC4)C3CC3)c2)c1 |  | 10.10 | > 30000
38 | Cn1cnc(S(=O)(=O)Nc2cccc(C(c3c(O)c4c(oc3=O)CCCCCC4)C3CC3)c2)c1 (stereo not given) | 5.57 | 8.80 | > 100000
39 | CCCCOc1ccc(S(=O)(=O)Nc2cccc(C(c3c(O)c4c(oc3=O)CCCCCC4)C3CC3)c2)cc1 (stereo not given) |  | 7.74 | > 30000
40 | COC(=O)c1cccc(S(=O)(=O)Nc2cccc(C(c3c(O)c4c(oc3=O)CCCCCC4)C3CC3)c2)c1 (stereo not given) | 5.59 | 8.85 | > 30000
41 | CC(C)c1ccc(S(=O)(=O)Nc2cccc(C(c3c(O)c4c(oc3=O)CCCCCC4)C3CC3)c2)cc1 (stereo not given) |  | 7.89 | > 30000
42 | CC(C)C(c1cccc(NS(=O)(=O)c2ccc(Cl)cc2)c1)c1c(O)c2c(oc1=O)CCCCCC2 (stereo not given) | < 5.00 | 7.74 | > 30000
43 | CC(C)C(c1cccc(NS(=O)(=O)c2cccc3cccnc23)c1)c1c(O)c2c(oc1=O)CCCCCC2 (stereo not given) | < 5.00 | 8.38 | > 30000
44 | NC(=O)c1ccc(S(=O)(=O)Nc2cccc(C(c3c(O)c4c(oc3=O)CCCCCC4)C3CC3)c2)cc1 (stereo not given) | 5.24 | 8.72 | > 30000
45 | CS(=O)(=O)Nc1cccc(C(c2c(O)c3c(oc2=O)CCCCCC3)C2CC2)c1 (stereo not given) |  | 7.96 | 
46 | CC(C)CC(c1cccc(NS(=O)(=O)c2cn(C)cn2)c1)c1c(O)c2c(oc1=O)CCCCCC2 (stereo not given) | 5.89 | 10.07 | > 30000
47 | Cc1ccccc1S(=O)(=O)Nc1cccc(C(c2c(O)c3c(oc2=O)CCCCCC3)C2CC2)c1 (stereo not given) |  | 8.03 | > 30000
48 | CCCCS(=O)(=O)Nc1cccc(C(c2c(O)c3c(oc2=O)CCCCCC3)C2CC2)c1 (stereo not given) |  | 8.34 | 
49 | CCCc1ccc(S(=O)(=O)Nc2cccc(C(c3c(O)c4c(oc3=O)CCCCCC4)C3CC3)c2)cc1 (stereo not given) |  | 7.96 | > 30000
50 | Nc1ccc(S(=O)(=O)Nc2cccc(C(c3c(O)c4c(oc3=O)CCCCCC4)C3CC3)c2)cc1 (stereo not given) |  | 8.16 | > 30000
51 | CCc1ccc(S(=O)(=O)Nc2cccc(C(c3c(O)c4c(oc3=O)CCCCCC4)C3CC3)c2)cc1 (stereo not given) |  | 8.30 | > 30000
52 | CCS(=O)(=O)Nc1cccc(C(c2c(O)c3c(oc2=O)CCCCC3)C2CC2)c1 (stereo not given) |  | 7.20 | 
53 | CC(C)S(=O)(=O)Nc1cccc(C(c2c(O)c3c(oc2=O)CCCCCC3)C2CC2)c1 (stereo not given) |  | 7.48 | 
